Data set [1] in a line: Apparent permeability across apical to basolateral side in dog RRCK cells. Format: ADME, cell-based, Canis lupus familiaris, MDCKII-LE. The settings on record: MDCK.
Data set [2] in a line: Ratio of total drug level in brain to plasma in Wistar Han rat at 1 mg/kg, iv after 2 hrs. Also on record: dose 1 mg/kg, route intravenous. It counts as ADME, organism-based. An outline of the steps:
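Wistar-Han rats received a single 1 mg/kg IV dose. Total drug levels in brain and plasma were determined from pharmacokinetics over 0−2 h post-dose and expressed as a ratio.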

Data set [3] is described as follows: Fraction unbound in human plasma. It counts as ADME, cell-free.
Data set [4] is described as follows: Fraction unbound in rat plasma. It counts as ADME, cell-free.
The nature of data set [5]: Fraction unbound in rat brain. Format: ADME, tissue-based.
Data set [6] is described as follows: Drug uptake in cynomolgus monkey cerebellum at 215 MBq, iv measured for 90 mins by PET analysis. It counts as ADME, organism-based, Macaca fascicularis. The note with it: in vivo, 1.5 h. An outline of the steps:
(§1)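 Male cynomolgus monkeys (n=2, 5–6 years) were fasted overnight and given ketamine 10 mg/kg IM plus glycopyrrolate 0.01 mg/kg IM. They were intubated and maintained under isoflurane (1.5−2.0% in O2). The radiotracer was given as an IV saphenous bolus targeting 37 MBq/kg. A 57Co transmission scan provided attenuation/scatter correction. A 90 min dynamic acquisition was binned into 16 frames (5×1, 5×5, 6×10 min).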

Data set [7] can be described thus: Drug uptake in cynomolgus monkey caudate nucleus at 215 MBq, iv measured for 90 mins by PET analysis. It counts as ADME, organism-based, Macaca fascicularis. The note with it: in vivo, 1.5 h. An outline of the steps: as §1
Data set [8] has as its system Putamen. The data set is described as follows: Drug uptake in cynomolgus monkey putamen at 215 MBq, iv measured for 90 mins by PET analysis. Format: ADME, organism-based, Macaca fascicularis. The settings on record: in vivo, 1.5 h. An outline of the steps: as §1
A short description of data set [9]: Drug uptake in cynomolgus monkey skull at 215 MBq, iv measured for 90 mins by PET analysis. It counts as ADME, organism-based, Macaca fascicularis. The note with it: in vivo, 1.5 h. The method, boiled down: as §1
Data set [10] has as its target High affinity cAMP-specific and IBMX-insensitive 3',5'-cyclic phosphodiesterase 8B (Homo sapiens, UniProt O95263). Kind of data set: Inhibition of PDE8B (unknown origin).
Data set [11] concerns the target High affinity cGMP-specific 3',5'-cyclic phosphodiesterase 9A (Homo sapiens, UniProt O76083). Kind of data set: Inhibition of PDE9A (unknown origin).
In data set [12] the target is 3',5'-cyclic-AMP phosphodiesterase 7B (Homo sapiens, UniProt Q9NP56). The data set is described as follows: Inhibition of PDE7B (unknown origin).
The target of data set [13] is cGMP-inhibited 3',5'-cyclic phosphodiesterase 3A (Homo sapiens, UniProt Q14432). The data set is described as follows: Inhibition of PDE3A (unknown origin).
Data set [14] concerns the target Dual specificity calcium/calmodulin-dependent 3',5'-cyclic nucleotide phosphodiesterase 1B (Homo sapiens, UniProt Q01064). Kind of data set: Inhibition of PDE1B (unknown origin).
Data set [15] concerns the target cAMP and cAMP-inhibited cGMP 3',5'-cyclic phosphodiesterase 10A (Homo sapiens, UniProt Q9Y233). Kind of data set: Inhibition of PDE10A (unknown origin).
The target of data set [16] is cGMP-specific 3',5'-cyclic phosphodiesterase (Homo sapiens, UniProt O76074). The data set is described as follows: Inhibition of PDE5A (unknown origin).
The target in data set [17] is cGMP-dependent 3',5'-cyclic phosphodiesterase (Homo sapiens, UniProt O00408). The data set is described as follows: Inhibition of full length recombinant human PDE2A expressed in Sf21 cells using [3H]-cGMP as substrate by scintillation proximity assay.
The subject of data set [18] is Cynomolgus monkey. The data set is described as follows: Binding affinity to PDE2A in cynomolgus monkey striatum at 215 MBq, iv measured for 90 mins by PET analysis. Format: functional, organism-based. The settings on record: Macaca fascicularis, 215 M, tested as the 18F-labelled form. An outline of the steps:
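Two male cynomolgus monkeys, 5–6 years old, were fasted overnight and premedicated with ketamine (10 mg/kg IM) and glycopyrrolate (0.01 mg/kg IM). They were then intubated and kept under isoflurane (1.5−2.0% in oxygen). Tracer was an IV bolus via the saphenous vein, targeting 37 MBq/kg. A 90 min dynamic scan followed. Striatal binding potential was derived by a simplified reference tissue model, with cerebellum as the reference region.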

Data set [19] addresses 3',5'-cyclic-AMP phosphodiesterase 4D (Homo sapiens, UniProt Q08499). Kind of data set: Inhibition of PDE4D (unknown origin).

The source made the active and inactive calls. The calls are words filed in the database; no cut-off is given here.

Chain of cGMP-dependent 3',5'-cyclic phosphodiesterase (O00408 whole entry): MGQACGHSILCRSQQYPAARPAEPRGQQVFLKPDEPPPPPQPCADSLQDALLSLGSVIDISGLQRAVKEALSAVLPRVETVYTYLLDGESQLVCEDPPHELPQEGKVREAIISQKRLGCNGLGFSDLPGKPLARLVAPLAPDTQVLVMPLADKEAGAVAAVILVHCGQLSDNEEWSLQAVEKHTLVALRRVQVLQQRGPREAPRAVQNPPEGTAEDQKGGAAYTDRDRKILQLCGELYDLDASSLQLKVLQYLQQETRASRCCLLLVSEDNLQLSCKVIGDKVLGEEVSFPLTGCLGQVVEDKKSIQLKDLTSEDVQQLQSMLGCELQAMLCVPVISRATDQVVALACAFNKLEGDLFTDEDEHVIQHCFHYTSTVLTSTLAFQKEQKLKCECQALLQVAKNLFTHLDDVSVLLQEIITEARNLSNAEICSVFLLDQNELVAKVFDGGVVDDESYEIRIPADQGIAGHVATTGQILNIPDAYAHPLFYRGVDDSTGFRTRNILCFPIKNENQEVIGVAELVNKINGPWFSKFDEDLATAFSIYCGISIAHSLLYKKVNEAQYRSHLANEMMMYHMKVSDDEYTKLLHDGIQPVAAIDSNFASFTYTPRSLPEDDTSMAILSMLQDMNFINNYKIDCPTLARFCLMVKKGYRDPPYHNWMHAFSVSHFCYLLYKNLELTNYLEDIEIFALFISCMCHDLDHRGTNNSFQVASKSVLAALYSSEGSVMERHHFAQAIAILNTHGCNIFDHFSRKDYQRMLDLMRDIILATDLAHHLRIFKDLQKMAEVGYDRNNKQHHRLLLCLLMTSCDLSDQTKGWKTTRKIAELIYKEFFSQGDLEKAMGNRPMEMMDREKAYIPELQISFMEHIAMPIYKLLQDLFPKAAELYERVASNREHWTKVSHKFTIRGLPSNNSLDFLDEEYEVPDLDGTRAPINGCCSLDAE
Chain of High affinity cAMP-specific and IBMX-insensitive 3',5'-cyclic phosphodiesterase 8B (O95263 whole entry): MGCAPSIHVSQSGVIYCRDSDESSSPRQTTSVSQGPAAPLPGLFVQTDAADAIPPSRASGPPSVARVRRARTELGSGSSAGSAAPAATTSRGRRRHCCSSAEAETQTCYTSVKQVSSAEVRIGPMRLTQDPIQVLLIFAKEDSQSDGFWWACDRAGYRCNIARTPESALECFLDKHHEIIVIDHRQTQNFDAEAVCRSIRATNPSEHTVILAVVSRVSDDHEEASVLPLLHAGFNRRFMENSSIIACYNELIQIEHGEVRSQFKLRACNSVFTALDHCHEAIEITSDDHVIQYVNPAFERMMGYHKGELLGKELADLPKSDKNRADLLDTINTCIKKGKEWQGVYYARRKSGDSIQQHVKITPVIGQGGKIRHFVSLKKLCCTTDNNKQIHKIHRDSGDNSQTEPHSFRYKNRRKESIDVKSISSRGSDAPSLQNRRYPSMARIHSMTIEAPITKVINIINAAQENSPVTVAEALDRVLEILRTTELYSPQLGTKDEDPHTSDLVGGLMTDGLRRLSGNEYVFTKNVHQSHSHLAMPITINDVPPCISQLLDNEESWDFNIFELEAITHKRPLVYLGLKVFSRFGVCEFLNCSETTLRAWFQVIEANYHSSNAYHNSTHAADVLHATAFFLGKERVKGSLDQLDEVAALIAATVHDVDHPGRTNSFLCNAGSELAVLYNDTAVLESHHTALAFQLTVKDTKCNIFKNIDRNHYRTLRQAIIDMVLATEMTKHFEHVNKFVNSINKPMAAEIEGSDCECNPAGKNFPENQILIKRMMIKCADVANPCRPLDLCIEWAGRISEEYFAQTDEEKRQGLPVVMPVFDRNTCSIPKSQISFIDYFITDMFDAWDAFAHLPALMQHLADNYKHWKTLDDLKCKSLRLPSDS
Chain of 3',5'-cyclic-AMP phosphodiesterase 4D (Q08499 whole entry): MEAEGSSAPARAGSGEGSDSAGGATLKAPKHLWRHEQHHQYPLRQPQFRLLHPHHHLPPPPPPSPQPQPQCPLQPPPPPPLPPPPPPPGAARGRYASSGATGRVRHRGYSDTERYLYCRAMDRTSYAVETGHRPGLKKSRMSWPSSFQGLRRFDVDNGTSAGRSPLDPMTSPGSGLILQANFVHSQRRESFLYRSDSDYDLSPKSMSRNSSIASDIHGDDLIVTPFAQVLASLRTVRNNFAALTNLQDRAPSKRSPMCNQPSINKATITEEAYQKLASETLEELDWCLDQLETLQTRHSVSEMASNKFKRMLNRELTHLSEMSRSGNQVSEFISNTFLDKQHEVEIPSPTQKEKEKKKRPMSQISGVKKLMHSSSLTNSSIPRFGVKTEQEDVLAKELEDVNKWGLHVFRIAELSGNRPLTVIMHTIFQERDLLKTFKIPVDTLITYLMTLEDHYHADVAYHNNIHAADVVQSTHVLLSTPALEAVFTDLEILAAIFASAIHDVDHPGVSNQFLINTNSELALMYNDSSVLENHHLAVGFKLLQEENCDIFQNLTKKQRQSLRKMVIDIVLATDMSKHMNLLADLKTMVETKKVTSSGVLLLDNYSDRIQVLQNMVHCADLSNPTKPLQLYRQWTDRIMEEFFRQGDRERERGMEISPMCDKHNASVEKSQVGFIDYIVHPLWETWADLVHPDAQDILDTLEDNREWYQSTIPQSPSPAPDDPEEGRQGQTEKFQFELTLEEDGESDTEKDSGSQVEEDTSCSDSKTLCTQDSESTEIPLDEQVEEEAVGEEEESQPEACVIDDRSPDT
Chain of cAMP and cAMP-inhibited cGMP 3',5'-cyclic phosphodiesterase 10A (Q9Y233 whole entry): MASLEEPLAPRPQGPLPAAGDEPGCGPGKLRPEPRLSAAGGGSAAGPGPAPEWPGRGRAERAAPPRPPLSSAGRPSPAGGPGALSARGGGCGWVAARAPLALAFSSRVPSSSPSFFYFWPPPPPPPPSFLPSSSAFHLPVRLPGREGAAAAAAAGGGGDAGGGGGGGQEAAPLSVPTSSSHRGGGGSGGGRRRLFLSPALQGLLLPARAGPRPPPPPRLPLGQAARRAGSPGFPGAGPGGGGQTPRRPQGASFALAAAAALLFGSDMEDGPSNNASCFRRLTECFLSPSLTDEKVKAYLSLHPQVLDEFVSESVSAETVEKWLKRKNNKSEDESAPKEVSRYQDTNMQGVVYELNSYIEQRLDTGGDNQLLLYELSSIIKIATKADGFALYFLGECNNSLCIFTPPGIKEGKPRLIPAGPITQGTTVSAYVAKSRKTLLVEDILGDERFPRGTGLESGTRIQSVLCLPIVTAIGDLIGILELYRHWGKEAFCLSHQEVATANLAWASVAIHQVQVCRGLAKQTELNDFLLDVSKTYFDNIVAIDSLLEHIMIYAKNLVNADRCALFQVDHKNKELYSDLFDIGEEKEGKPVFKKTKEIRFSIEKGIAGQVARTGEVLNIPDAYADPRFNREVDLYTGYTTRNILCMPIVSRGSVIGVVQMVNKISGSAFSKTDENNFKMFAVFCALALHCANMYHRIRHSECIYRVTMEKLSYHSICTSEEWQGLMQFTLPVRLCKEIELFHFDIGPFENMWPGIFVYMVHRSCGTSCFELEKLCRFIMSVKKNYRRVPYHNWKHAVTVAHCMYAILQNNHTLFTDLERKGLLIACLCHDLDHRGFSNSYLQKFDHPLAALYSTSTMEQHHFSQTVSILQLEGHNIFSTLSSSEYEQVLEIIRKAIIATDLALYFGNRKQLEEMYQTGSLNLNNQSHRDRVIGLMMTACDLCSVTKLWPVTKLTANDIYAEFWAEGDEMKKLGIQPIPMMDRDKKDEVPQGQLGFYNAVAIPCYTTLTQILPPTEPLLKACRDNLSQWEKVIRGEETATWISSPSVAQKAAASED
Chain of High affinity cGMP-specific 3',5'-cyclic phosphodiesterase 9A (O76083 whole entry): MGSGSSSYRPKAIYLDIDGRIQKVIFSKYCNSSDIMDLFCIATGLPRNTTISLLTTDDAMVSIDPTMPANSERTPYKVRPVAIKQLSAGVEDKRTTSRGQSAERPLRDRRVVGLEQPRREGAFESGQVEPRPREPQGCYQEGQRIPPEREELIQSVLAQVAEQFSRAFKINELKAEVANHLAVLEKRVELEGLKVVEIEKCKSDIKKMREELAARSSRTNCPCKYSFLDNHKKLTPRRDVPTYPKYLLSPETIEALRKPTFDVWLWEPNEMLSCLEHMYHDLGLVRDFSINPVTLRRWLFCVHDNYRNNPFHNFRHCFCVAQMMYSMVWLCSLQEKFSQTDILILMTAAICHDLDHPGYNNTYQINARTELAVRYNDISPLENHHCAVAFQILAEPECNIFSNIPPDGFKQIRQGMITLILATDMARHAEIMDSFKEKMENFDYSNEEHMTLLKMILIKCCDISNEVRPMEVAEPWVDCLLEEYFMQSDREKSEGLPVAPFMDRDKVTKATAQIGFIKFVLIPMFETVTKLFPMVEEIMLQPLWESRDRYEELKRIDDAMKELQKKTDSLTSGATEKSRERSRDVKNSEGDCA
Chain of Dual specificity calcium/calmodulin-dependent 3',5'-cyclic nucleotide phosphodiesterase 1B (Q01064 whole entry): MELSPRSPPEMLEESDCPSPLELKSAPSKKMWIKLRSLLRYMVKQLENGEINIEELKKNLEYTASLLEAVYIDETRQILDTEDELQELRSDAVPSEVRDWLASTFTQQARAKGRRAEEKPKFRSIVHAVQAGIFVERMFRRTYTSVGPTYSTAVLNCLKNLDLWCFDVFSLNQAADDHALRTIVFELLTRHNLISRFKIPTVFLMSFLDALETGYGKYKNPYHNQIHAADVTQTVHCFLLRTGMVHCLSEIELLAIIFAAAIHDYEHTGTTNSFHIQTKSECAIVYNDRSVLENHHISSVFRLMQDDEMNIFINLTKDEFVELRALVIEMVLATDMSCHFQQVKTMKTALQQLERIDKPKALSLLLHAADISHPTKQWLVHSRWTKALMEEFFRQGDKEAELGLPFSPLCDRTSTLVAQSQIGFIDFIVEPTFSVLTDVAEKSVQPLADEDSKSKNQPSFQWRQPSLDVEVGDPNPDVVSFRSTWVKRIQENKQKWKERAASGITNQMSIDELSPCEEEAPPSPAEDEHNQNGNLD

For `Cn1ncc(-c2nn(C)c3ncnc(N4CCC4)c23)c1-c1ccc(C(F)(F)F)cc1`, the Papp A→B – broadly, the apparent permeability from the apical to the basolateral side of a cell layer – in [1] came to 21.5 ×10⁻⁶ cm/s.

Regarding `COc1ccc(-c2c(-c3nc(C)n4ncnc(N5CCC5)c34)cnn2C)c(C)c1`, in data set [2] (Wistar Han, brain and plasma, read-out: BPR), the Kp at 2 h was found to be 0.34. Besides, the results for the fraction unbound in [3], in data set [4] and in data set [5] were 0.23, 0.29 and 0.17, respectively. In addition, the Papp A→B in data set [1] turned out to be 42 ×10⁻⁶ cm/s.

In the case of `Cc1nc(-c2cnn(C)c2-c2ccc(C(F)(F)F)cc2)c2c(N3CC([18F])C3)ncnn12`, the Drug uptake result in data set [6] was “Active”; in data set [7], “Active”; in data set [8], “Active”; in data set [9] it was “Not Active”.

On to `Cc1nc(-c2cnn(C)c2-c2ccc(C(F)(F)F)cc2)c2c(N3CC(F)C3)ncnn12`, for which the BPR in data set [2] (brain, 2 h) is listed as 1.56. In addition, the half-inhibitory concentration (IC50) (commonly the midpoint of a concentration-inhibition curve) in data set [10] was greater than 10 µM; in data set [11], greater than 10 µM; in data set [12], 12 µM; in [13], greater than 30 µM; in data set [14] it was greater than 30 µM; in [15] it was 3.9 µM. In addition, the results for the IC50 in data set [16], in [17] and in data set [19] were 26 µM, 0.00053 µM and greater than 30 µM, respectively. Moreover, the fraction unbound – broadly, free concentration divided by total concentration – in [3] was 0.17; in data set [4] it was 0.24; in data set [5], 0.077. Moreover, in data set [18], the result was Active. Moreover, the Papp A→B in data set [1] came out at 21 ×10⁻⁶ cm/s.
